Our source for the zone of inhibition values is ChEMBL document CHEMBL1914331, “N-O chemistry for antibiotics: discovery of N-alkyl-N-(pyridin-2-yl)hydroxylamine scaffolds as selective antibacterial agents using nitroso Diels-Alder and ene chemistry” (J Med Chem, 2011).

This test has as its system Sporobolomyces salmonicolor. Briefly: Antimicrobial activity against Sporidiobolus salmonicolor 549 at 10 ug/ml after 24 hrs by Kirby-Bauer agar diffusion assay. It counts as functional. The following applies: Sporobolomyces salmonicolor, 549, 24 h; read-out: DIZ. In a few lines: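 Control for the yeast: amphotericin B, 10 µg/mL in 10:1 DMSO:MeOH, 50 µL per 9 mm well in inoculated MHII agar (~5×10³ CFU/mL). Incubated at 37 °C for 24 h; growth-inhibition zone diameter measured in mm.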
(In general: Agar diffusion results depend on both activity and mobility in agar.)

Molecules are shown by their SMILES.

Take `C[C@@H]1[C@H](O)[C@@H](C)/C=C/C=C/C=C/C=C/C=C/C=C/C=C/[C@H](O[C@@H]2O[C@H](C)[C@@H](O)[C@H](N)[C@@H]2O)C[C@@H]2O[C@](O)(C[C@@H](O)C[C@@H](O)[C@H](O)CC[C@@H](O)C[C@@H](O)CC(=O)O[C@H]1C)C[C@H](O)[C@H]2C(=O)O` [AMPHOTERICIN B]: the zone of inhibition at 10 µg/mL turned out to be 16 mm.
